Screening data from PubChem BioAssay.
The list is not random: actives were taken first. Their share in the collection is about 4%.
hiPSC survival: increases survival of single human iPS cells; hiPSC single-cell survival, ATPlite luminescence; 100% = ROCK inhibitor wells, 0% = DMSO; survival enhancement, % at 20 µM; hit rate 0.044% among 360,000; in the data active = survival enhancement above about 18%;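 also: cells exposed to compounds for 16 hours before the ATP read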
Arr AP2 block: inhibitors of human beta-arrestin and AP2 interaction; AID 504490; FITC-arrestin peptide / GST-AP2 beads, flow cytometry; AP2 beta2 appendage carries R879A mutation; inhibition, % at 10 µM; hit rate 0.31% among 340,000;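 active = inhibition above a set limit, near 3 SD of compounds lacking own fluorescence, cut at about 54% in these data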;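 also: plate controls were DMSO wells for no effect and 5 µM unlabelled arrestin peptide for full effect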
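system = GST-tagged AP2 beta2-adaptin appendage (R879A) on 4 µm glutathione beads | reagent = FITC-labelled arrestin peptide probe, 50 nM final | schedule = compound with beads 12 min RT, then probe 1 h RT | signal = HyperCyt-sampled flow cytometry, FL1 channel, ex 488/em 535 nm | read-out = percent response from loss of bead-bound FITC fluorescence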
Cardio protect: protects H9c2 cardiomyocytes from peroxide injury; H2O2 injury protection, ATPLite, 2 h; protection from H2O2 cell death, % at 20 µM; hit rate 0.63% among 360,000; AID 588492;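 active = compounds giving at least 50% protection of heart cells from peroxide-induced death in the single-dose screen, raw or plate-pattern-corrected value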;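 also: 0% = DMSO wells with peroxide and 100% = DMSO wells without peroxide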
SENP1 inh: blocks the human SENP1 SUMO protease catalytic domain; Q9P0U3; recombinant SENP1 catalytic domain, CyPet-SUMO1-YPet FRET cleavage; inhibition, % at 10 µM; hit rate 0.21% among 360,000; AID 624204;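 active = inhibition at least 30% at 10 µM, raw YFP signal under a set limit, fluorescence ratio 0.5 to 1.5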;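 also: 0% = enzyme with DMSO and 100% = no enzyme wells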
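Test system: hSENP1 catalytic domain, recombinant; Amount: 20 pM final SENP1 enzyme; Medium: Tris pH 8 buffer plus EDTA, NaCl, BME, BSA, NP40, catalase; Schedule: 50 min enzyme reaction, room temperature, light-protected; Technique: FRET fluorescence in CFP and YFP emission channels; Controls: no-enzyme wells low, DMSO-plus-enzyme wells high control.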
FAS TE block: FAS thioesterase (human) inhibition; recombinant FAS-TE, OMFH fluorogenic substrate, fluorescence endpoint; inhibition, % at 15 µM; AID 602261; hit rate 0.67% among 360,000;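 active = compounds whose normalised, plate-corrected inhibition of enzyme fluorescence in the single-dose primary screen is 50% or more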;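 also: 0% = DMSO with enzyme and 100% = substrate without enzyme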
NR3A LBD binder: modulators (binders) of human NR3A ligand-binding domain. NR3A LBD differential scanning fluorimetry, Tm shift; 0% = protein alone, 100% = glycine-bound protein. Tm shift relative to glycine control, % at 25 µM. hit rate 2.5% among 340,000. AID 1259313;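 active = melting temperature shift of at least 10% of the positive control shift, at one fixed dose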
An asterisk follows results filed as active; / = no result given.

SMILES | hiPSC survival | Arr AP2 block | Cardio protect | SENP1 inh | FAS TE block | NR3A LBD binder
CCCCCC/C=N/Nc1nnc(Cc2ccc(OC)c(OC)c2)c(=O)[nH]1 | 1 | 29 | -4 | 4 | -4 | 2
CC(C)NC(=O)N1Cc2cc(C(=O)NC3CCCC3)nc(-c3cccc(-c4cccnc4)c3)c2[C@@H]1CCO | 1 | / | / | 3 | -5 | /
COc1cccc(/C=N/NC(=O)c2cc(-c3ccccn3)nc3ccccc23)c1O | 3 | -4 | 58* | 10 | 14 | -11
C1CCCN(c2nc3nonc3nc2N2CCCCCC2)CC1 | -2 | 3 | 3 | -3 | 3 | 2
Cc1cc(C)c[n+](-c2[nH]c(=O)sc2/C=N/NC([S-])=Nc2ccccc2)c1 | 0 | -5 | -2 | 33* | -18 | 0
Fc1ccc(CNC(=S)Nc2ccc(Cl)cc2)cc1 | -4 | 3 | -12 | 1 | 8 | -4
C/C(=N/NS(=O)(=O)c1ccc(C)c(C)c1)c1c[nH]c2ccccc12 | 0 | -11 | -4 | 0 | 10 | 38*
COc1ccc2c(c1)[C@H]1[C@H](CO2)[C@H](c2ccccc2)[C@@]2(C)C(=O)N[C@H](C)C(=O)N12 | -1 | -4 | -4 | 1 | -8 | 2
COc1cc(C(O)c2nc(-c3ccncc3)cs2)ccc1F (configuration not stated) | -1 | / | -17 | 4 | -5 | /
O=C(c1ccc(S(=O)(=O)Cc2cc(F)ccc2F)c([N+](=O)[O-])c1)N1CCOCC1 | -4 | / | -15 | 4 | -7 | /
O=C(Nn1c(O)c(C=C2N=c3ccccc3=N2)sc1=S)c1ccc(Cl)cc1 | 4 | 8 | -2 | -11 | -4 | 32*
O=c1cc(COc2ncnc3ccccc23)nc2sccn12 | 0 | 12 | 13 | 1 | -6 | 0
Nn1c(SCC(=O)N2CCCC2)nnc1-c1cccs1 | 11 | / | 6 | 2 | -5 | /
Nc1ccc(C(=O)OCc2csc(-c3ccccc3)n2)cc1[N+](=O)[O-] | 6 | / | -5 | -1 | -3 | 29*
Cn1cc(C(=O)c2ccc(Cl)cc2Cl)cc1C(=O)N/N=C(\N)COc1ccc(Cl)cc1 | 0 | 4 | 96* | 2 | 24 | -1
NC(=O)c1ccc(Nc2nc(C(N)c3ccccc3Cl)cs2)cc1 (configuration not stated) | 28* | / | -2 | 0 | -5 | /
CCOc1ccc(C(=O)Nc2ccc(NC(=O)c3ccccc3)c(C)c2)cc1[N+](=O)[O-] | 0 | -3 | -10 | 1 | -4 | 18*
CCOC(=O)C(=O)Nc1nnc(SCc2ccc(F)cc2)s1 | -1 | 10 | 6 | 2 | -11 | 22*
COc1cccc(N2CCN(C(=O)C3CCC(=O)N(C4CCCCCC4)C3)CC2)c1 (configuration not stated) | 0 | -3 | -1 | -1 | -2 | -1
O=c1[nH]c2ccccc2nc1/C=C/c1ccc(F)cc1 | -1 | 0 | -14 | -25 | -6 | -4
COc1cc(NC(=O)CCCn2c(=S)[nH]c3ccccc3c2=O)cc(OC)c1OC | 2 | -9 | 5 | 0 | -3 | 0
O=[N+]([O-])c1ccccc1NCc1c(O)ccc2ccccc12 | 1 | 27 | -10 | 4 | 27 | 13*
O=C(N/N=C/c1ccncc1)c1cccs1 | 0 | 1 | 9 | 2 | -5 | -1
CC(Sc1ccc(S(=O)(=O)N2CCCCC2)cn1)C(N)=O (configuration not stated) | -2 | / | 0 | 3 | -4 | /
Cc1cc(/C=C(\C#N)c2nc3ccccc3[nH]2)c(C)n1C | -3 | -5 | -17 | -43 | -13 | -13
SMILES | hiPSC survival | Arr AP2 block | Cardio protect | SENP1 inh | FAS TE block | NR3A LBD binder
COc1ccc(S(=O)(=O)N(C)C[C@@H]2Oc3cc(Br)ccc3S(=O)(=O)N([C@H](C)CO)C[C@@H]2C)cc1 | -1 | / | 14 | -1 | 20 | /
COCCNC(=O)C1(C)CCCN(C(=O)c2ccc(N(C)C)cc2)C1 (configuration not stated) | 0 | / | 3 | 3 | -5 | /
Cc1cccc(OCC(=O)N2CCc3ccccc3C2)c1C | -2 | / | -1 | 1 | 8 | /
CCCCCCCCCCCCCCCC[n+]1cccc2ccccc21 | -3 | 18 | -22 | 2 | -154 | 39*
COc1ccc(CCNC(=O)C(=O)NCCC2CCCCN2S(=O)(=O)c2cccs2)cc1 (configuration not stated) | 0 | 12 | -7 | 2 | 15 | 0
CC(C)[C@H](NC(=O)c1ccccc1Cl)C(=O)Nc1nc(-c2ccccn2)cs1 | 0 | 17 | 70* | -4 | 4 | -1
COc1cc(O)c(CC=C(C)C)c(O)c1C(=O)CCc1ccc(O)cc1 | -2 | -2 | -14 | -2 | -49 | 19*
COc1ccc(Cl)cc1NC(=O)c1cc(-c2ccc(C)cc2O)n[nH]1 | 0 | -1 | 2 | -1 | -6 | 12*
CC(=O)c1cccc(NC(=O)c2ccoc2C)c1 | 0 | 21 | 6 | 1 | -1 | -1
COc1ccccc1NC(=S)NC(=O)c1ccc(-c2ccc(Cl)cc2)o1 | 4 | -46 | 0 | 3 | 22 | -9
Cc1nc2cc(NC(=O)NCc3ccc4c(c3)OCO4)ccc2o1 | -2 | 6 | 0 | 1 | -5 | /
COc1ccc(C(=O)Nc2ccc(S(=O)(=O)N3CCCCC3)cc2)cc1OC | -1 | 3 | 12 | 1 | 9 | -3
Cc1nn(-c2ccccc2)c(N)c1C1(O)C(=O)Nc2ccc([N+](=O)[O-])cc21 (configuration not stated) | 0 | 4 | -3 | 2 | 0 | -2
O=C(c1cccc(Br)c1)N1CCCC1 | 1 | 4 | -3 | -1 | -6 | 13*
CCOC(=O)c1sc(NC(=O)c2cccc(S(=O)(=O)N3c4ccccc4CC3C)c2)cc1C (configuration not stated) | 0 | 22 | -1 | 3 | 16 | 13*
O=C(C[C@H]1C(=O)N(CCc2ccccc2)C[C@@H]1c1ccccc1)Nc1ccccc1 | 0 | / | -4 | -2 | -4 | /
O=C1Nc2ccccc2-n2nnnc2C1N1CCN(c2ccc(C(F)(F)F)cn2)CC1 (configuration not stated) | / | / | / | -8 | / | /
Cc1cccc([C@@H]2[C@@H]3C(=O)N(Cc4ccccc4)C(=O)[C@@H]3[C@]3(Cc4ccccc4)C(=O)N(c4ccccc4)C(=O)N23)c1 | -2 | -7 | 2 | 1 | 92* | 3
COc1ccc(-c2cccc(-c3cc(=O)oc4cc(OC)cc(OC)c34)c2)cc1 | -3 | 24 | -12 | 0 | 16 | 15*
COc1ccc(NC(=O)Cc2c(F)c(F)c(F)c(F)c2F)cc1OC | 0 | -2 | 3 | 0 | -2 | 4
Oc1ccccc1/C=N/Nc1cccc2cccnc12 | -3 | 25 | -8 | -67 | 25 | 10*
